{
  "source": "paper PMC3099476",
  "about": "(Toxicology and applied pharmacology, 2011)",
  "key": {"[1]": {"test_system": "B6C3F1 male mice", "test": "Liver histology necrosis score", "assay_type": "in vivo, mouse", "conditions": "score 0 absent to 4 severe", "method_in_brief": "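Six-week male B6C3F1 mice, fasted overnight, dosed at 0800 with the analgesic hepatotoxicant IP, then immediately the test compound (MPT inhibitor, 50 or 10 mg/kg IP) or vehicle. Hepatotoxicant was 200 mg/kg IP in the 10 mg/kg arm. Saline controls included; 3–6 mice per group. Killed at 4 h. Liver H&E sections scored blind by three reviewers, 0 (absent) to 4 (severe); mean ± SE.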"}, "[2]": {"test_system": "HIF-1α", "conditions": "B6C3F1 male mice with APAP toxicity; 1 h; ref James et al., 2006; cited from earlier work"}, "[3]": {"test_system": "APAP protein adducts in liver", "test": "Hepatic APAP protein adducts", "assay_type": "in vivo, mouse"}, "[4]": {"test_system": "B6C3F1 male mice", "test": "Serum ALT in APAP toxicity", "assay_type": "in vivo, mouse"}, "[5]": {"conditions": "APAP 200 mg/kg IP followed by pimonidazole 60 mg/kg IP vs APAP/vehicle, 1 h"}},
  "data": [
    {"smiles": "CC(=O)Nc1ccc(O)cc1", "note": "[APAP, N-acetyl-p-aminophenol]", "values": [
      {"measurement": "Necrosis Scores at 4 hours, Mean", "setting": "[1]; Table 1A, CYC 50 mg/kg experiment", "value": 3},
      {"measurement": "Necrosis Scores at 4 hours, Mean", "setting": "[1]; Table 1B, CYC 10 mg/kg experiment", "value": 2},
      {"measurement": "HIF-1α induction", "setting": "[2]", "value": "induction of HIF-1α"},
      {"measurement": "Hepatic APAP protein adducts vs saline", "setting": "[3]; APAP followed by CYC 50 mg/kg IP or vehicle, 1, 2, and 4 h", "value": "increased"},
      {"measurement": "Hepatic protein adducts vs saline", "setting": "[3]; APAP/veh or APAP/CYC 10 mg/kg, 1 h", "value": "increased above saline"},
      {"measurement": "APAP protein adducts", "setting": "[3]; APAP/veh or APAP/CYC 10 mg/kg, 4 h (data not shown)", "value": "comparable"},
      {"measurement": "Hepatic APAP protein adduct levels", "setting": "[3]; separate experiment, APAP/veh or APAP/CYC 10 mg/kg, 1 h", "value": "elevated"},
      {"measurement": "ALT vs saline", "setting": "[4]; APAP 200 mg/kg IP followed by CYC 10 mg/kg IP or vehicle, 4 h", "value": "significantly increased"},
      {"measurement": "Serum ALT, time course", "setting": "[4]; APAP 200 mg/kg IP, at 2, 4, 8, 24 and 48 h, vs saline", "value": "significantly increased above saline"},
      {"measurement": "Serum ALT levels", "setting": "[4]; APAP 15, 30, 100, or 200 mg/kg IP, sacrificed at 1 h, vs saline", "value": "No significant changes"},
      {"measurement": "Serum ALT vs saline", "setting": "[4]; APAP followed by CYC 50 mg/kg IP or vehicle, 4 h", "value": "significantly increased"}
    ]},
    {"smiles": "O=[N+]([O-])c1nccn1CC(O)CN1CCCCC1", "note": "(centres unmarked) [pimonidazole]", "values": [
      {"measurement": "Hepatic APAP protein adducts", "setting": "[3]; [5]", "value": "comparable"},
      {"measurement": "Effect of pimonidazole on APAP metabolism", "setting": "[3]; pimonidazole 60 mg/kg IP after APAP 200 mg/kg IP, 1 h", "value": "no inhibitory affect on APAP metabolism"},
      {"measurement": "Serum ALT", "setting": "[4]; [5]", "value": "comparable"}
    ]}
  ]
}
